Here are results for 52 molecules from ChEMBL document CHEMBL1687916, “Non-nucleoside inhibitors of human adenosine kinase: synthesis, molecular modeling, and biological studies” (J Med Chem, 2011).

SMILES strings stand for the structures.

The term IC50 denotes the concentration needed to halve the response being measured. By inhibition is commonly meant the share of the control response that was lost under treatment.

The test system of the first assay is NIH3T3. Nature of the assay: Cytotoxicity against mouse 3T3 cells by phenyltetrazolium bromide assay. Format: functional, cell-based.
Settings: not given; call rule not given here
The method in brief:
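Murine 3T3 fibroblasts; proliferation measured by MTT assay, with IC50 reported. Each value is the mean of three determinations; Student's t test, p < 0.05.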
As for `CCC1(c2ccc(CSc3ccccc3Cl)cc2)Oc2ccccc2-n2cccc2C1=O` (racemic), the IC50 stood at 97.8 µM.

`CCC1(c2ccc(CSc3cccc(C(F)(F)F)c3)cc2)Oc2ccccc2-n2cccc2C1=O` (racemic): the midpoint of inhibition, the IC50, lay at 44.6 µM.

With `CCC1(c2ccc(CSc3ccc(I)cc3)cc2)Oc2ccccc2-n2cccc2C1=O` (racemic), it took 43.5 µM to reach half-maximal inhibition (IC50).

The molecule `CCC1(c2ccc(CSc3ccc(Br)cc3)cc2)Oc2ccccc2-n2cccc2C1=O` (racemic) yielded a half-maximal inhibitory concentration (IC50) of 47.6 µM.

Another assay deals with Adenosine kinase (Homo sapiens, UniProt P55263). The experiment in a line: Inhibition of human adenosine kinase.
Adenosine kinase, sequence (P55263 whole entry): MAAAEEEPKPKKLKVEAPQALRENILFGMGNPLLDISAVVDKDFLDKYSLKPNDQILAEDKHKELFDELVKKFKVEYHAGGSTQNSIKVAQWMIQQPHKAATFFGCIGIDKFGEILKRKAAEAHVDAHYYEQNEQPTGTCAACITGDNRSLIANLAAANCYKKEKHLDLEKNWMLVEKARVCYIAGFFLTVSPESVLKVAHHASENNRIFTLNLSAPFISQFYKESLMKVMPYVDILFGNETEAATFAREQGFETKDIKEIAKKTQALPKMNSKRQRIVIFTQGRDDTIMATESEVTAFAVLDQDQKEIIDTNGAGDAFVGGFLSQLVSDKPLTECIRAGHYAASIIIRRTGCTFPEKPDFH
Settings: not given
With `CC(=O)OC1=C(c2ccccc2)Sc2ccccc2-n2cccc21`, the IC50 result is “Not Active”.

Consider `CC(=O)OC1=C(c2ccccc2)Oc2ccccc2-n2cccc21`, for which the IC50 result is “Not Active”.

The assay is the same for the next values; noted with them: read-out: IC50.
For the molecule `CCC1(c2ccc(CSc3cccc(C)c3)cc2)Oc2ccccc2-n2cccc2C1=O` (racemic), the concentration for half-maximal inhibition (IC50) was 21.4 µM.

Regarding `CCC1(c2ccc(CSc3cccc(OC(F)(F)F)c3)cc2)Oc2ccccc2-n2cccc2C1=O` (racemic), the IC50 was 3.2 µM.

For the molecule `CCC1(c2ccc(CSc3ccc(F)cc3)cc2)Oc2ccccc2-n2cccc2C1=O` (racemic), the 50% inhibitory concentration (IC50) came out at 1 µM.

Take `CCC1(c2ccc(CSc3cccc(F)c3)cc2)Oc2ccccc2-n2cccc2C1=O` (racemic): the half-inhibitory concentration (IC50) worked out at 4 µM.

`CCC1(c2ccc(CSc3ccc(F)cc3Cl)cc2)Oc2ccccc2-n2cccc2C1=O` (racemic): the half-maximal inhibitory concentration (IC50) came to 2.5 µM.

On to `C#Cc1ccc(SCc2ccc(C3(CC)Oc4ccccc4-n4cccc4C3=O)cc2)cc1` (racemic), for which the IC50 is 15 µM.

As for `CCC1(c2ccc(C)cc2)Oc2ccccc2-n2cccc2C1=O` (racemic), the IC50 worked out at 80 µM.

As for `CCC1(c2ccc(CSc3ccc(C#C[Si](C)(C)C)cc3)cc2)Sc2ccccc2-n2cccc2C1=O` (racemic), the IC50 was found to be 2 µM.

Consider `O=C1c2cccn2-c2ccccc2OC1c1ccc(CSc2ccccc2Cl)cc1` (racemic), for which the IC50 turned out to be 4.4 µM.

Take `O=C1c2cccn2-c2ccccc2OC1c1ccc(CSc2ccccc2)cc1` (racemic): the IC50 was 4 µM.

`CCC1(c2ccc(COc3ccc(I)cc3Cl)cc2)Oc2ccccc2-n2cccc2C1=O` (racemic): the IC50 was 1.2 µM.

For the molecule `CCC1(c2ccc(CSc3ccc(I)cc3)cc2)Sc2ccccc2-n2cccc2C1=O` (racemic), the IC50 was determined as 2.2 µM.

With `CCC1(c2ccc(CSc3c(Cl)cccc3Cl)cc2)Oc2ccccc2-n2cccc2C1=O` (single isomer, unassigned; (-)), the IC50 worked out at 40 µM.

On to `O=C1c2cccn2-c2ccccc2SC1c1ccccc1` (racemic), for which the IC50 was 130 µM.

For the molecule `CCC1(c2ccc(CSc3ccc(OC(F)(F)F)cc3)cc2)Oc2ccccc2-n2cccc2C1=O` (racemic), the IC50 was 6.7 µM.

On to `CCC1(c2ccc(COc3cccc(CCO)c3)cc2)Oc2ccccc2-n2cccc2C1=O` (racemic), for which the IC50 was 8 µM.

Consider `CCC1(c2ccc(CSc3ccccn3)cc2)Oc2ccccc2-n2cccc2C1=O` (racemic), for which the concentration for half-maximal inhibition (IC50) was found to be 4.5 µM.

On to `CCC1(c2ccc(CSc3c(C)cccc3Cl)cc2)Oc2ccccc2-n2cccc2C1=O` (racemic), for which the IC50 is 3 µM.

On to `CCC1(c2ccc(CSc3ccc([N+](=O)[O-])cc3)cc2)Oc2ccccc2-n2cccc2C1=O` (racemic), for which the IC50 was determined as 6.2 µM.

For `CCC1(c2ccccc2)Oc2ccccc2-n2cccc2C1=O` (racemic), the IC50 was 85 µM.

For `CCC1(c2ccc(CSc3c(F)c(F)cc(F)c3F)cc2)Oc2ccccc2-n2cccc2C1=O` (racemic), the IC50 is 8 µM.

`CCC1(c2ccc(CSc3cc(OC)ccc3OC)cc2)Oc2ccccc2-n2cccc2C1=O` (racemic): the IC50 was 35 µM.

For `CCC1(c2ccc(CSc3ncc[nH]3)cc2)Oc2ccccc2-n2cccc2C1=O` (racemic), the IC50 was determined as 3.5 µM.

Take `CCC1(c2ccc(CSc3ccccc3Cl)cc2)Oc2ccccc2-n2cccc2C1=O` (racemic): the IC50 is 1 µM.

Regarding `CCC1(c2ccc(CSc3ccc(Cl)cc3Cl)cc2)Oc2ccccc2-n2cccc2C1=O` (racemic), the IC50 stood at 22.5 µM.

Turning to `CCC1(c2ccc(CSc3ccc(Cl)c(Cl)c3)cc2)Oc2ccccc2-n2cccc2C1=O` (racemic), the IC50 was 10 µM.

As for `CCC1(c2ccc(CSc3cccc(Cl)c3Cl)cc2)Oc2ccccc2-n2cccc2C1=O` (racemic), the IC50 came to 3 µM.

Take `CCC1(c2ccc(CSc3ccc(F)c(Cl)c3)cc2)Oc2ccccc2-n2cccc2C1=O` (racemic): the IC50 came out at 11 µM.

Turning to `CCC1(c2ccc(CSc3cccc(C(F)(F)F)c3)cc2)Oc2ccccc2-n2cccc2C1=O` (racemic), the IC50 amounted to 2.5 µM.

As for `CCC1(c2ccc(CSc3c(Cl)cccc3Cl)cc2)Oc2ccccc2-n2cccc2C1=O` (racemic), the IC50 came to 20 µM.

In the case of `CCC1(c2ccc(CSc3ccccc3F)cc2)Oc2ccccc2-n2cccc2C1=O` (racemic), the IC50 was found to be 4.5 µM.

`CCC1(c2ccc(COc3cccc(CCN4CCCC4)c3)cc2)Oc2ccccc2-n2cccc2C1=O` (racemic): the 50% inhibitory concentration (IC50) came out at 150 µM.

For `CCC1(c2ccc(CSc3ccc(I)cc3)cc2)Oc2ccccc2-n2cccc2C1=O` (racemic), the IC50 was 2.5 µM.

As for `CCC1(c2ccc(CSc3cccc(OC)c3)cc2)Oc2ccccc2-n2cccc2C1=O` (racemic), the IC50 was found to be 12.5 µM.

Turning to `CCC1(c2cccc(C)c2)Oc2ccccc2-n2cccc2C1=O` (racemic), the 50% inhibitory concentration (IC50) is 150 µM.

For `CCC1(c2ccc(CSc3ccc(C#C[Si](C)(C)C)cc3)cc2)Oc2ccccc2-n2cccc2C1=O` (racemic), the half-inhibitory concentration (IC50) is 10 µM.

Regarding `CCC1(c2ccc(CSc3ccccc3Cl)cc2)Sc2ccccc2-n2cccc2C1=O` (racemic), the half-inhibitory concentration (IC50) came out at 5 µM.

Consider `CCC1(c2ccc(CSc3ccc(F)cc3F)cc2)Oc2ccccc2-n2cccc2C1=O` (racemic), for which the IC50 is 10 µM.

As to `CCC1(c2ccc(CSc3cc(Cl)ccc3Cl)cc2)Oc2ccccc2-n2cccc2C1=O` (racemic), the IC50 came out at 14 µM.

With `CCN(CC)CCc1cccc(OCc2ccc(C3(CC)Oc4ccccc4-n4cccc4C3=O)cc2)c1` (racemic), the IC50 turned out to be 200 µM.

Regarding `CCC1(c2ccc(CSc3ccc(I)cc3Cl)cc2)Oc2ccccc2-n2cccc2C1=O` (racemic), the 50% inhibitory concentration (IC50) amounted to 2 µM.

Turning to `CCC1(c2ccc(CSc3cccc(Cl)c3)cc2)Oc2ccccc2-n2cccc2C1=O` (racemic), the IC50 came to 3.5 µM.

For `CN(C)c1ccc2n1-c1ccccc1SC(c1ccccc1)C2=O` (racemic), the 50% inhibitory concentration (IC50) was above 1000 µM.

`O=C1c2cccn2-c2ccccc2OC1c1ccccc1` (racemic): the IC50 was found to be 100 µM.

Consider `CCC1(c2ccc(CSc3ccc(OC)cc3)cc2)Oc2ccccc2-n2cccc2C1=O` (racemic), for which the IC50 was found to be 14 µM.

In the case of `O=C1c2cccn2-c2ccccc2OC1c1ccc(CSc2cccc(C(F)(F)F)c2)cc1` (racemic), the IC50 came out at 9 µM.

For `CCC1(c2ccc(CSc3ncccn3)cc2)Oc2ccccc2-n2cccc2C1=O` (racemic), the IC50 was 7 µM.

As for `CCC1(c2ccc(CSc3cnccn3)cc2)Oc2ccccc2-n2cccc2C1=O` (racemic), the IC50 is 7 µM.

Turning to `CCC1(c2ccc(CSc3c(Cl)cccc3Cl)cc2)Oc2ccccc2-n2cccc2C1=O` (single isomer, unassigned; (+)), the IC50 came to 7.5 µM.

On to `CCC1(c2ccc(CSc3ccc(Br)cc3)cc2)Oc2ccccc2-n2cccc2C1=O` (racemic), for which the IC50 was 2 µM.

The next assay has as its target T1, Adenosine deaminase (Bos taurus) (UniProt P56658).
T1 sequence (whole entry): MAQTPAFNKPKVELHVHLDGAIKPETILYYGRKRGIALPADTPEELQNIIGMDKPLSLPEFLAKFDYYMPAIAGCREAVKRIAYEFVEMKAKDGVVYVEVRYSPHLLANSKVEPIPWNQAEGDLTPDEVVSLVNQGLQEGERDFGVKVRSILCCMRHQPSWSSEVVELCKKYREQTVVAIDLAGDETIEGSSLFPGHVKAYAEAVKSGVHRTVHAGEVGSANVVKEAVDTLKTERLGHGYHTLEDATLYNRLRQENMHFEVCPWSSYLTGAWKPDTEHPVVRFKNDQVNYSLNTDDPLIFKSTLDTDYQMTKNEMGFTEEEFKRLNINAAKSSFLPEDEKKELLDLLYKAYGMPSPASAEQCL
Nature of the assay: Inhibition of bovine ADA at 100 uM by spectrophotometric analysis.
Settings: not given
A digest of the protocol: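 Adenosine deaminase assayed at 30 C with 50 μM Ado, 50 mM potassium phosphate pH 7.2 and 0.3 nM enzyme. Deamination was followed as A262 change over 2 min. Compound tested at 100 μM, with DMSO at most 4% final and a substrate-free blank. Percent inhibition from two determinations in triplicate.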
For `CCC1(c2ccc(CSc3ccc(F)cc3)cc2)Oc2ccccc2-n2cccc2C1=O` (racemic), the inhibition turned out to be 13%.

`C#Cc1ccc(SCc2ccc(C3(CC)Oc4ccccc4-n4cccc4C3=O)cc2)cc1` (racemic) yielded an inhibition of 16%.

Turning to `CCC1(c2ccc(CSc3ccccc3Cl)cc2)Oc2ccccc2-n2cccc2C1=O` (racemic), the inhibition amounted to 6.5%.

As to `CCC1(c2ccc(CSc3cccc(C(F)(F)F)c3)cc2)Oc2ccccc2-n2cccc2C1=O` (racemic), the inhibition amounted to 2.7%.
